Measurements as given in ChEMBL document CHEMBL1135400, “Alpha2-adrenoreceptors profile modulation and high antinociceptive activity of (S)-(-)-2-[1-(biphenyl-2-yloxy)ethyl]-4,5-dihydro-1H-imidazole” (J Med Chem, 2002).

Assays:
[1] = target: T1, Adrenergic receptor alpha-2 (Rattus norvegicus, UniProt P22086+P19328+P22909); test: Displacement of [3H]clonidine from Alpha-2 adrenergic receptor of rat cortex membrane
T1 sequence (P22086 whole entry): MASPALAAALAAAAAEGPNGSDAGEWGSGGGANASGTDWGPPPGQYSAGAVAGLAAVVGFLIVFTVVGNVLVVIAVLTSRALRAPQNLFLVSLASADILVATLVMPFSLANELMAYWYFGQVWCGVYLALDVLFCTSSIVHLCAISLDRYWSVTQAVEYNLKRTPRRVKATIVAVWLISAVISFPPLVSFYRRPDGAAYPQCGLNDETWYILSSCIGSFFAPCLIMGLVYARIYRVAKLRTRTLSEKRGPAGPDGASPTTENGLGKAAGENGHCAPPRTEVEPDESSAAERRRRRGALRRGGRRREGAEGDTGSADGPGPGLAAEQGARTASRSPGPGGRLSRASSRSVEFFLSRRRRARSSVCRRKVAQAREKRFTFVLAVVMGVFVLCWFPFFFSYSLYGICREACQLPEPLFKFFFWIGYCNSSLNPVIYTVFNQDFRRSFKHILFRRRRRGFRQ
T1 sequence (P19328 whole entry): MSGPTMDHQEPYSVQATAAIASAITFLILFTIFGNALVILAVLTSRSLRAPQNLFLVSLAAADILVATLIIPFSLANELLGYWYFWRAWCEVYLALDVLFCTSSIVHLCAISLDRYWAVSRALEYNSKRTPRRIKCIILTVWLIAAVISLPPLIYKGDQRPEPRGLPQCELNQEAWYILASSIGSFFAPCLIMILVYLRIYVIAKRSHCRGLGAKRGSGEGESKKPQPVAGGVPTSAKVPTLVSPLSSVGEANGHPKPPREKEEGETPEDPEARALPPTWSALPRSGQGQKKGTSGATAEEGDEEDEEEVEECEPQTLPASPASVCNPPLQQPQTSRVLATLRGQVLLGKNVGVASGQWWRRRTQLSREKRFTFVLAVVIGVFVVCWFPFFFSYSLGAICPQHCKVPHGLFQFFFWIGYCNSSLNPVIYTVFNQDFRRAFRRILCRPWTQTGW
T1 sequence (P22909 whole entry): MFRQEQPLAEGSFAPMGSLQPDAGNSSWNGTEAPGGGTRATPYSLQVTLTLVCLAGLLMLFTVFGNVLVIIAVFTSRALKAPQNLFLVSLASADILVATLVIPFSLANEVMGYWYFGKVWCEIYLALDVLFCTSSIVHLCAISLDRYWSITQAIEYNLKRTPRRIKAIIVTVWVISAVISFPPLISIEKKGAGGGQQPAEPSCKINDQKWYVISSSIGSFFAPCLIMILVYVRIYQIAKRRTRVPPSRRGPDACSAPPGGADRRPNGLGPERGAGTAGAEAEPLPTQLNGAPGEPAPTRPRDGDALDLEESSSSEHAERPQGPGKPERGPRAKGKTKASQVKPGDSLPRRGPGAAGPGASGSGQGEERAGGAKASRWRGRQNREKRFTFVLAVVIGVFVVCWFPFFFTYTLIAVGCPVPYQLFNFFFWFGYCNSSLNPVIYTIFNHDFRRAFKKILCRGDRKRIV
Summary of the method: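 Rat cerebral cortex membranes (200 µg protein) in 50 mM Tris-HCl pH 7.4, 5 nM [3H]clonidine, 10–12 competitor concentrations, 45 min at 25 °C; GF/B filtration, scintillation counting. Nonspecific binding with 10 µM phentolamine. Triplicate points; IC50 by nonlinear regression, Ki by Cheng–Prusoff, curves repeated at least three times, pKi ± SEM.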

[2] = target: T2, Adrenergic receptor alpha-2 (Rattus norvegicus) (UniProt P22086+P19328+P22909); test: pD2 is -log ED50 required to produce 50% inhibition of the twitch response in rat vas deferens (intrinsic activity in presence of clonidine) for Alpha-2 adrenergic receptor; format: tissue-based
Summary of the method: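 Prostatic portion (12 mm) of male albino rat (125–150 g) vas deferens, 37 °C, O2/CO2 95%/5%, 1 g loading tension. Physiological salt solution had 0.54 mM MgCl2, prazosin ([…]), propranolol (1 µM) and cocaine (10 µM). Field stimulation was 0.1 Hz, 3 ms, 10–15 V, recorded isometrically.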

[3] = target: T3, Adrenergic receptor alpha-1 (Rattus norvegicus) (UniProt P15823+P23944+P43140); test: Inhibition of Alpha-1 adrenergic receptor twitch response in rat vas deferens in presence of cirazoline, pD2 is -log ED50; format: tissue-based
[4] = target: Imidazoline I2 binding sites (Oryctolagus cuniculus); test: Displacement of [3H]idazoxan from imidazoline receptor I-2 binding sites in rabbit kidney membrane
[5] = target: T2, Adrenergic receptor alpha-2 (Rattus norvegicus); test: pKb value using clonidine as agonist for Alpha-2 adrenergic receptor; format: functional
Summary of the method: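 Prostatic rat vas deferens held under 0.1 Hz electrical stimulation, with prazosin, propranolol (1 µM) and cocaine (10 µM) present. Compounds lacking agonist activity were tested against clonidine. Dose ratios were taken at clonidine ED50 at one antagonist concentration, tested six times. Dissociation constant by the van Rossum method.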

[6] = Relative binding affinity for Alpha-2 adrenergic receptor and I2 imidazoline binding site (Antilog of the difference between pKi)
Summary of the method: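 Ratio from two radioligand assays. α2: rat cortex membranes with 5 nM [3H]clonidine, nonspecific binding with 10 µM phentolamine. I2: rabbit kidney membranes with 5 nM [3H]idazoxan, adrenoreceptors masked by 10 µM norepinephrine, nonspecific binding with 10 µM cirazoline. Both assays 45 min at 25 °C, Ki by Cheng–Prusoff.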

[7] = target: T2, Adrenergic receptor alpha-2 (Rattus norvegicus); test: Antilog of the difference between pD2 of Alpha-2 adrenergic receptor and pD2 of Alpha-1 adrenergic receptor
[8] = target: T2, Adrenergic receptor alpha-2 (Rattus norvegicus); test: pD2 is -log ED50 required to produce 50% inhibition of the twitch response in rat vas deferens (intrinsic activity in presence of cirazoline) for Alpha-2 adrenergic receptor; format: tissue-based; details: in the assay text read “clonidine” for “cirazoline”
Summary of the method: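 Prostatic portion (12 mm) of male rat vas deferens (125–150 g) at 37 °C under 95% O2/5% CO2, 1 g load. Bath contains 0.54 mM MgCl2, prazosin, 1 µM propranolol and 10 µM cocaine.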

[9] = target: T3, Adrenergic receptor alpha-1 (Rattus norvegicus); test: pKb value using (-)-norepinephrine as agonist for Alpha-1 adrenergic receptor

For C[C@H](Oc1ccccc1-c1ccccc1)C1=NCCN1, the “Log Ki” value [1] was -7.5, the pD2 [2] was 8.55 and the pD2 [3] was 7.51.
In the case of CC(Oc1ccccc1)C1=NCCN1 (centres undefined), the “Log Ki” value [4] is reported as -5.57, the “Log Ki” value [1] is reported as -7.01 and the pKb [5] is reported as 7.29. It also gave a Ratio [6] of 27.5 and a pD2 [3] of 5.2.
In the case of c1ccc(NCC2=NCCN2)cc1 [PHENAMAZOLINE], the “Log Ki” value [4] is reported as -7.48, the “Log Ki” value [1] is reported as -7.14 and the pKb [5] is reported as 6.38. It also gave a Ratio [6] of 0.46 and a pD2 [3] of 4.89.
For c1ccc(-c2ccccc2OCC2=NCCN2)cc1, the “Log Ki” value [1] was -7.1, the pD2 [2] was 8.46 and the pD2 [3] was 6.68.
In the case of C[C@@H](Oc1ccccc1-c1ccccc1)C1=NCCN1, the “Log Ki” value [1] is reported as -7, the pD2 [2] is reported as 7.4 and the pD2 [3] is reported as 6.23.
With CC(Oc1ccccc1-c1ccccc1)C1=NCCN1 (centres undefined) [BIPHENYLINE] the “Log Ki” value [1] was -7.91, the pD2 [2] was 8.52 and the pD2 [3] was 7.2.
In the case of CC(Nc1ccccc1-c1ccccc1)C1=NCCN1 (centres undefined), the “Log Ki” value [4] is reported as -4.9, the “Log Ki” value [1] is reported as -7 and the Ratio [7] is reported as 42.7. It also gave a pD2 [2] of 8.36, a Ratio [6] of 126 and a pD2 [3] of 6.73.
In the case of c1ccc(-c2ccccc2NCC2=NCCN2)cc1, the “Log Ki” value [4] is reported as -6.09, the “Log Ki” value [1] is reported as -6.45 and the Ratio [7] is reported as 29.5. For the same compound, the pD2 [2] was 7.84, the Ratio [6] was 2.3 and the pD2 [3] was 6.37.
For CC(Oc1cccc(-c2ccccc2)c1)C1=NCCN1 (centres undefined), the pD2 [8] was 6.66, the “Log Ki” value [4] was -6.57 and the “Log Ki” value [1] was -6.92. The Ratio [7] was 135, the Ratio [6] was 2.2 and the pD2 [3] was 4.53.
With CC(Oc1ccccc1Cc1ccccc1)C1=NCCN1 (centres undefined) the “Log Ki” value [4] was -5.12, the “Log Ki” value [1] was -6.8 and the pKb [5] was 6.87. For the same compound, the Ratio [6] was 47.9 and the pD2 [3] was 5.99.
In the case of CC(Oc1ccc(-c2ccccc2)cc1)C1=NCCN1 (centres undefined), the “Log Ki” value [4] is reported as -6.74, the “Log Ki” value [1] is reported as -7.5 and the Ratio [7] is reported as 0.78. For the same compound, the pKb [5] was 5.81, the pKb [9] was 5.92 and the Ratio [6] was 5.8.
With c1ccc(Cc2ccccc2OCC2=NCCN2)cc1 the “Log Ki” value [4] was -6.7, the “Log Ki” value [1] was -6.52 and the pKb [5] was 7.14. It also gave a Ratio [6] of 0.66 and a pD2 [3] of 5.27.
With c1ccc(OCC2=NCCN2)cc1 the “Log Ki” value [1] was -7.28, the pKb [5] was 6.71 and the pD2 [3] was 5.26.
